Values belong to the molecule of their own block, whether it stands above or below them.
What was measured:
[1] = organism: Homo sapiens; assay: Adsorbed radiation dose value was calculated to human adrenal; format: functional
Method in brief: (§1)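 Human absorbed dose (rd/mCi) estimated from rat tissue distribution data re-expressed as percent kilogram dose per gram. Fraction of injected dose per human organ = (% kg dose/g × organ weight)/(kg body weight of man × 100). Cumulated activities were derived from these fractions and organ half-times, then combined with Sn-117m S values (rd/μCi-h).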

[2] = organism: Homo sapiens; assay: Adsorbed radiation dose value was calculated to human liver; format: functional; method in brief: as §1
[3] = organism: Homo sapiens; assay: Adsorbed radiation dose value was calculated to human lungs; format: functional; method in brief: as §1
[4] = organism: Homo sapiens; assay: Adsorbed radiation dose value was calculated to human ovaries; format: functional, Female gonad; method in brief: as §1
[5] = organism: Homo sapiens; assay: Adsorbed radiation dose value was calculated to human spleen; format: functional; method in brief: as §1
[6] = organism: Homo sapiens; assay: Adsorbed radiation dose value was calculated to human total body; format: functional; method in brief: as §1
[7] = system: Rattus norvegicus; assay: Tested for distribution of radioactivity in female rat tissue at 14d ay after intravenous administration in blood; format: ADME, organism-based; conditions: in vivo
Method in brief: (§2)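 Rat tissue distribution followed intravenous injection of the tin-117m-labeled steroid into female rats. Adrenals, blood, kidneys, liver and ovaries were counted at the stated day. Values are percent dose/gram, given as the mean and range for three female rats.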

[8] = system: Rattus norvegicus; assay: Tested for distribution of radioactivity in female rat tissue at 14d ay after intravenous administration in kidney; format: ADME, organism-based; conditions: in vivo; method in brief: as §2
[9] = system: Rattus norvegicus; assay: Tested for distribution of radioactivity in female rat tissue at 14d ay after intravenous administration in liver; format: ADME, organism-based; conditions: in vivo; method in brief: as §2
[10] = system: Rattus norvegicus; assay: Tested for distribution of radioactivity in female rat tissue at 14d ay after intravenous administration in ovaries; format: ADME, organism-based; conditions: in vivo; method in brief: as §2
[11] = system: Rattus norvegicus; assay: Tested for distribution of radioactivity in female rat tissue at 3 day after intravenous administration in ovaries; format: ADME, organism-based; conditions: in vivo, 72 h; method in brief: as §2
[12] = system: Rattus norvegicus; assay: Tested for distribution of radioactivity in female rat tissue at 7 day after intravenous administration in adrenal; format: ADME, organism-based; conditions: in vivo, 168 h; method in brief: as §2
[13] = system: Rattus norvegicus; assay: Tested for distribution of radioactivity in female rat tissue at 7 day after intravenous administration in blood; format: ADME, organism-based; conditions: in vivo, 168 h; method in brief: as §2
[14] = system: Rattus norvegicus; assay: Tested for distribution of radioactivity in female rat tissue at 7 day after intravenous administration in kidney; format: ADME, organism-based; conditions: in vivo, 168 h; method in brief: as §2
[15] = system: Rattus norvegicus; assay: Tested for distribution of radioactivity in female rat tissue at 7 day after intravenous administration in liver; format: ADME, organism-based; conditions: in vivo, 168 h; method in brief: as §2
[16] = system: Rattus norvegicus; assay: Tested for distribution of radioactivity in female rat tissue at 7 day after intravenous administration in ovaries; format: ADME, organism-based; conditions: in vivo, 168 h; method in brief: as §2
[17] = system: Rattus norvegicus; assay: Tested for distribution of radioactivity in female rat tissue at 21 day after intravenous administration in adrenal; format: ADME, organism-based; conditions: in vivo, 504 h; method in brief: as §2
[18] = system: Rattus norvegicus; assay: Tested for distribution of radioactivity in female rat tissue at 21 day after intravenous administration in blood; format: ADME, organism-based; conditions: in vivo, 504 h; method in brief: as §2
[19] = system: Rattus norvegicus; assay: Tested for distribution of radioactivity in female rat tissue at 21 day after intravenous administration in kidney; format: ADME, organism-based; conditions: in vivo, 504 h; method in brief: as §2
[20] = system: Rattus norvegicus; assay: Tested for distribution of radioactivity in female rat tissue at 21 day after intravenous administration in ovaries; format: ADME, organism-based; conditions: in vivo, 504 h; method in brief: as §2
[21] = system: Rattus norvegicus; assay: Tested for distribution of radioactivity in female rat tissue at 14d ay after intravenous administration in adrenal; format: ADME, organism-based; conditions: in vivo; method in brief: as §2
[22] = system: Rattus norvegicus; assay: Tested for distribution of radioactivity in female rat tissue at 3 day after intravenous administration in adrenal; format: ADME, organism-based; conditions: in vivo, 72 h; method in brief: as §2
[23] = system: Rattus norvegicus; assay: Tested for distribution of radioactivity in female rat tissue at 3 day after intravenous administration in blood; format: ADME, organism-based; conditions: in vivo, 72 h; method in brief: as §2
[24] = system: Rattus norvegicus; assay: Tested for distribution of radioactivity in female rat tissue at 3 day after intravenous administration in liver; format: ADME, organism-based; conditions: in vivo, 72 h; method in brief: as §2
[25] = system: Rattus norvegicus; assay: Tested for distribution of radioactivity in female rat tissue at 3 day after intravenous administration in kidney; format: ADME, organism-based; conditions: in vivo, 72 h; method in brief: as §2
[26] = organism: Homo sapiens; assay: Adsorbed radiation dose value was calculated to human body; format: functional, organism-based
Method in brief: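 Rat tissue distribution data were converted to percent kilogram dose per gram. The fraction of injected dose in each human organ was taken as (% kg dose/g × organ weight)/(kg body weight × 100). Cumulated activities came from these fractions and organ half-times. Sn-117m S values (rd/µCi-h) then gave the absorbed dose in rd/mCi.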

[27] = system: Rattus norvegicus; assay: Adrenal Uptake was determined on day1 after iv administration into rat; format: functional, organism-based
Method in brief: (§3)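 The tin-117m-labeled steroid was injected intravenously into female rats. Adrenal glands were taken at the stated day after injection, up to 21 days. Radioactivity was reported as percent of injected dose, given as the mean and range.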

[28] = system: Rattus norvegicus; assay: Adrenal Uptake was determined on day 14 after iv administration into rat; format: functional, organism-based; method in brief: as §3
[29] = system: Rattus norvegicus; assay: Adrenal Uptake was determined on day 21 after iv administration into rat; format: functional, organism-based; method in brief: as §3
[30] = system: Rattus norvegicus; assay: Adrenal Uptake was determined on day 3 after iv administration into rat; format: functional, organism-based; method in brief: as §3
[31] = system: Rattus norvegicus; assay: Adrenal Uptake was determined on day 7 after iv administration into rat; format: functional, organism-based; method in brief: as §3
[32] = It is the ratio of adrenal to blood measured on day 21 after iv administration in rat.; format: functional, organism-based
Method in brief: (§4)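 Female rats received an intravenous injection of the tin-117m-labeled steroid. Adrenal/blood and adrenal/liver ratios were calculated from percent dose per gram of tissue at the stated day after injection.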

[33] = It is the ratio of adrenal to blood measured on day1 after iv administration in rat.; format: functional, organism-based; method in brief: as §4
[34] = It is the ratio of adrenal to blood measured on day 14 after iv administration in rat.; format: functional, organism-based; method in brief: as §4
[35] = It is the ratio of adrenal to blood measured on day 3 after iv administration in rat.; format: functional, organism-based; method in brief: as §4
[36] = It is the ratio of adrenal to blood measured on day 7 after iv administration in rat.; format: functional, organism-based; method in brief: as §4
[37] = It is the ratio of adrenal to liver measured on day 14 after iv administration in rat.; format: functional, organism-based; method in brief: as §4
[38] = It is the ratio of adrenal to liver measured on day 21 after iv administration in rat.; format: functional, organism-based; method in brief: as §4
[39] = It is the ratio of adrenal to liver measured on day 3 after iv administration in rat.; format: functional, organism-based; method in brief: as §4
[40] = It is the ratio of adrenal to liver measured on day 7 after iv administration in rat.; format: functional, organism-based; method in brief: as §4
[41] = It is the ratio of adrenal to liver measured on day1 after iv administration in rat.; format: functional, organism-based; method in brief: as §4

Molecule: CC(C)[Te]CCC(C)C1CC[C@H]2[C@@H]3CC[C@H]4CC(O)CCC4(C)[C@H]3CCC12C (some centres not stated)
Dose [1]: 98 rd mCi-1
Dose [2]: 1.6 rd mCi-1
Dose [3]: 1.3 rd mCi-1
Dose [4]: 8 rd mCi-1
Dose [5]: 1.4 rd mCi-1
Dose [6]: 0.8 rd mCi-1

Molecule: CC(C)[Te]CCCC(C)C1CCC2C3CC=C4CC(O)CCC4(C)C3CCC12C (configuration not stated)
Dose [1]: 210 rd mCi-1
Dose [2]: 2 rd mCi-1
Dose [3]: 1.9 rd mCi-1
Dose [4]: 13 rd mCi-1
Dose [5]: 34 rd mCi-1
Dose [6]: 1.4 rd mCi-1

Dose/g [7]: 0.15%
Dose/g [8]: 0.38%
Dose/g [9]: 0.2%
Dose/g [10]: 2.53%
Dose/g [11]: 10.99%
Dose/g [12]: 19.37%
Dose/g [13]: 0.19%
Dose/g [14]: 0.54%
Dose/g [15]: 0.44%
Dose/g [16]: 4.9%
Dose/g [17]: 2.33%
Dose/g [18]: 0.1%
Dose/g [19]: 0.26%
Dose/g [20]: 1.26%
Dose/g [21]: 7.46%
Dose/g [22]: 50.88%
Dose/g [23]: 0.8%
Dose/g [24]: 2.13%
Dose/g [25]: 0.79%
Molecule: Stannanyl complex [listing 1 of 2 here]

Molecule: Stannanyl complex [listing 2 of 2 here]
Dose [1]: 83 rd mCi-1
Dose [26]: 0.77 rd mCi-1
Dose [2]: 5.3 rd mCi-1
Dose [3]: 4.1 rd mCi-1
Dose ([4]; Female gonad): 4.4 rd mCi-1
Dose [5]: 7.7 rd mCi-1
Adrenal uptake [27]: 2.51
Adrenal uptake [28]: 0.34
Adrenal uptake [29]: 0.16
Adrenal uptake [30]: 2.86
Adrenal uptake [31]: 1.1
Ratio [32]: 23.3
Ratio [33]: 33.7
Ratio [34]: 49.7
Ratio [35]: 63.6
Ratio [36]: 102
Ratio [37]: 37.3
Ratio [38]: 16.6
Ratio [39]: 23.9
Ratio [40]: 44
Ratio [41]: 9.1
